Measurements published in ChEMBL document CHEMBL1926651, “Design, synthesis, antiviral and cytostatic evaluation of novel isoxazolidine nucleotide analogues with a 1,2,3-triazole linker” (Eur J Med Chem, 2012).
Calls of active or inactive are those of the source. The rule behind the calls is not given here.

Experiments:
HEL [1] = experiment: Cytotoxicity against human HEL cells assessed as change in cell morphology up to 100 uM; type: cell-based
How it was run: (§1)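 Uninfected host-cell cultures were examined under the microscope. MCC was taken as the lowest compound concentration producing a detectable alteration of normal cell morphology, assessed at concentrations up to 100 μM.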

[2] = system: Vesicular stomatitis virus; experiment: Antiviral activity against Vesicular stomatitis virus infected in human Hela cells assessed as inhibition of viral plaque formation at 250 uM; type: functional, organism-based
[3] = system: Human immunodeficiency virus 1; experiment: Antiviral activity against Human immunodeficiency virus 1 infected in human CEM cells assessed as inhibition of virus-induced giant cell formation after 4 days by microscopic analysis; type: functional, organism-based; details: CCRF-CEM
How it was run: (§2)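 CEM cells at about 3 × 10⁵ cells/cm³ were infected with 100 CCID50/mL of HIV-1(IIIB) or HIV-2(ROD), then seeded into wells holding test compound dilutions. After 4 days at 37 °C, virus-induced giant cell formation was scored microscopically.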

Feline coronavirus = experiment: Antiviral activity against Feline coronavirus infected in CrFK cells assessed as inhibition of viral plaque formation at 250 uM; type: functional, organism-based
How it was run: (§3)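 Confluent host cell monolayers were inoculated with 100 CCID50 of virus in the presence of test compound at serial dilutions (250, 50, 10, … μM). Viral cytopathicity was scored once it reached completion in untreated virus-infected controls.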

Human respirovirus 3 = experiment: Antiviral activity against Parainfluenza-3 virus infected in african green monkey Vero cells assessed as inhibition of viral plaque formation at 250 uM; type: functional, organism-based; how it was run: as §3
[4] = system: Respiratory syncytial virus; experiment: Antiviral activity against Respiratory syncytial virus infected in human HeLa cells assessed as inhibition of viral plaque formation at 250 uM; type: functional, organism-based; how it was run: as §3
Human alphaherpesvirus 1 [5] = experiment: Antiviral activity against Herpes simplex virus 1 KOS infected in human HEL cells assessed as inhibition of viral plaque formation at 250 uM; type: functional, organism-based; how it was run: as §3
Human alphaherpesvirus 3 [6] = experiment: Antiviral activity against thymidine kinase-deficient Varicella Zoster virus 07/1 infected in human HEL cells assessed as inhibition of viral plaque formation at 250 uM; type: functional, organism-based
CCRF-CEM = experiment: Cytotoxicity against human CEM cells 3 days by coulter counting; type: functional; details: 72 h
How it was run: (§4)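 Cells were suspended at 300,000–500,000 cells/mL and added 1:1 to compound dilutions. Incubation was at 37 °C, 2 days for L1210 and 3 days for CEM, HeLa and HEL. Cells were counted with a Coulter counter. CC50 is the concentration inhibiting cell proliferation by 50%.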

Sindbis virus = experiment: Antiviral activity against Sindbis virus infected in african green monkey Vero cells assessed as inhibition of viral plaque formation at 250 uM; type: functional, organism-based; how it was run: as §3
Vero = experiment: Cytotoxicity against african green monkey Vero cells assessed as change in cell morphology up to 100 uM; type: cell-based; details: chlorocebus sabaeus; how it was run: as §1
Human betaherpesvirus 5 [7] = experiment: Antiviral activity against Human cytomegalovirus AD169 infected in human HEL cells assessed as inhibition of viral plaque formation at 250 uM; type: functional, organism-based
[8] = system: Vesicular stomatitis virus; experiment: Antiviral activity against Vesicular stomatitis virus infected in human HEL cells assessed as inhibition of viral plaque formation at 250 uM; type: functional, organism-based; how it was run: as §3
MDCK = experiment: Cytotoxicity against MDCK cells assessed as change in cell morphology up to 100 uM; type: cell-based, Canis lupus familiaris; details: dog; how it was run: as §1
HEL [9] = experiment: Cytotoxicity against human HEL cells 3 days by coulter counting; type: functional; details: 72 h; how it was run: as §4
Coxsackievirus B4 [10] = experiment: Antiviral activity against Coxsackievirus B4 infected in african green monkey Vero cells assessed as inhibition of viral plaque formation at 250 uM; type: functional, organism-based; how it was run: as §3
[11] = Cytotoxicity against CRFK cells assessed as change in cell morphology up to 100 uM; type: cell-based, Felis catus; details: cat; how it was run: as §1
Punta Toro virus = experiment: Antiviral activity against Punta Toro virus infected in african green monkey Vero cells assessed as inhibition of viral plaque formation at 250 uM; type: functional, organism-based
HeLa [12] = experiment: Cytotoxicity against human HeLa cells assessed as change in cell morphology up to 100 uM; type: cell-based; how it was run: as §1
Coxsackievirus B4 [13] = experiment: Antiviral activity against Coxsackievirus B4 infected in human HeLa cells assessed as inhibition of viral plaque formation at 250 uM; type: functional, organism-based; how it was run: as §3
Human betaherpesvirus 5 [14] = experiment: Antiviral activity against Human cytomegalovirus Davis infected in human HEL cells assessed as inhibition of viral plaque formation at 250 uM; type: functional, organism-based
Vaccinia virus = experiment: Antiviral activity against Vaccinia virus infected in human HEL cells assessed as inhibition of viral plaque formation at 250 uM; type: functional, organism-based; details: Orthopoxvirus vaccinia; how it was run: as §3
Human alphaherpesvirus 1 [15] = experiment: Antiviral activity against thymidine kinase-deficient acv-resistant Herpes simplex virus 1 KOS infected in human HEL cells assessed as inhibition of viral plaque formation at 250 uM; type: functional, organism-based
[16] = system: Mammalian orthoreovirus 1; experiment: Antiviral activity against Reovirus-1 infected in african green monkey Vero cells assessed as inhibition of viral plaque formation at 250 uM; type: functional, organism-based; how it was run: as §3
Human alphaherpesvirus 2 = experiment: Antiviral activity against Herpes simplex virus 2 G infected in human HEL cells assessed as inhibition of viral plaque formation at 250 uM; type: functional, organism-based; details: strain G
Human alphaherpesvirus 3 [17] = experiment: Antiviral activity against thymidine kinase-positive Varicella Zoster virus Oka infected in human HEL cells assessed as inhibition of viral plaque formation at 250 uM; type: functional, cell-based; details: strain Oka vaccine
Felid alphaherpesvirus 1 = experiment: Antiviral activity against Felid herpesvirus 1 infected in CrFK cells assessed as inhibition of viral plaque formation at 250 uM; type: functional, organism-based; how it was run: as §3
[18] = system: Human immunodeficiency virus 2; experiment: Antiviral activity against Human immunodeficiency virus 2 infected in human CEM cells assessed as inhibition of virus-induced giant cell formation after 4 days by microscopic analysis; type: functional, organism-based; details: CCRF-CEM; how it was run: as §2
HeLa [19] = experiment: Cytotoxicity against human HeLa cells 3 days by coulter counting; type: functional; details: 72 h; how it was run: as §4
L1210 = experiment: Cytotoxicity against mouse L1210 cells 2 days by coulter counting; type: functional; details: L1210, 48 h; how it was run: as §4

For CCOP(=O)(OCC)[C@@H]1C[C@H](n2cc(-c3cccc(F)c3)nn2)ON1C (relative stereo), the Activity (HEL [1]) was “Non-toxic”, the Activity [2] was “inactive” and the Activity [3] was “inactive”. The Activity (Feline coronavirus) was “inactive”, the Activity (Human respirovirus 3) was “inactive” and the Activity [4] was “inactive”. The Activity (Human alphaherpesvirus 1 [5]) was “inactive”, the Activity (Human alphaherpesvirus 3 [6]) was “inactive” and the CC50 (CCRF-CEM) was greater than 250 µM. For the same compound, the Activity (Sindbis virus) was “inactive”, the Activity (Vero) was “Non-toxic” and the Activity (Human betaherpesvirus 5 [7]) was “inactive”. For the same compound, the Activity [8] was “inactive”, the Activity (MDCK) was “Non-toxic” and the CC50 (HEL [9]) was 43 µM. The Activity (Coxsackievirus B4 [10]) was “inactive”, the Activity [11] was “Non-toxic” and the Activity (Punta Toro virus) was “inactive”. For the same compound, the Activity (HeLa [12]) was “Non-toxic”, the Activity (Coxsackievirus B4 [13]) was “inactive” and the Activity (Human betaherpesvirus 5 [14]) was “inactive”. The Activity (Vaccinia virus) was “inactive”, the Activity (Human alphaherpesvirus 1 [15]) was “inactive” and the Activity [16] was “inactive”. For the same compound, the Activity (Human alphaherpesvirus 2) was “inactive”, the Activity (Human alphaherpesvirus 3 [17]) was “inactive” and the Activity (Felid alphaherpesvirus 1) was “inactive”. The Activity [18] was “inactive”, the CC50 (HeLa [19]) was 212 µM and the CC50 (L1210) was 104 µM.

In the case of CCOP(=O)(OCC)[C@@H]1C[C@H](n2cc(-c3ccc(F)cc3F)nn2)ON1C (relative stereo), the Activity (HEL [1]) is reported as “Non-toxic”, the Activity [2] is reported as “inactive” and the Activity [3] is reported as “inactive”. The Activity (Feline coronavirus) was “inactive”, the Activity (Human respirovirus 3) was “inactive” and the Activity [4] was “inactive”. For the same compound, the Activity (Human alphaherpesvirus 1 [5]) was “inactive”, the Activity (Human alphaherpesvirus 3 [6]) was “inactive” and the CC50 (CCRF-CEM) was no less than 250 µM. For the same compound, the Activity (Sindbis virus) was “inactive”, the Activity (Vero) was “Non-toxic” and the Activity (Human betaherpesvirus 5 [7]) was “inactive”. For the same compound, the Activity [8] was “inactive”, the Activity (MDCK) was “Non-toxic” and the CC50 (HEL [9]) was 42 µM. The Activity (Coxsackievirus B4 [10]) was “inactive”, the Activity [11] was “Non-toxic” and the Activity (Punta Toro virus) was “inactive”. The Activity (HeLa [12]) was “Non-toxic”, the Activity (Coxsackievirus B4 [13]) was “inactive” and the Activity (Human betaherpesvirus 5 [14]) was “inactive”. For the same compound, the Activity (Vaccinia virus) was “inactive”, the Activity (Human alphaherpesvirus 1 [15]) was “inactive” and the Activity [16] was “inactive”. For the same compound, the Activity (Human alphaherpesvirus 2) was “inactive”, the Activity (Human alphaherpesvirus 3 [17]) was “inactive” and the Activity (Felid alphaherpesvirus 1) was “inactive”. For the same compound, the Activity [18] was “inactive”, the CC50 (HeLa [19]) was 135 µM and the CC50 (L1210) was 124 µM.

In the case of CCOP(=O)(OCC)[C@@H]1C[C@H](n2cc(-c3ccccn3)nn2)ON1C (relative stereo), the Activity (HEL [1]) is reported as “Non-toxic”, the Activity [2] is reported as “inactive” and the Activity [3] is reported as “inactive”. The Activity (Feline coronavirus) was “inactive”, the Activity (Human respirovirus 3) was “inactive” and the Activity [4] was “inactive”. The Activity (Human alphaherpesvirus 1 [5]) was “inactive”, the Activity (Human alphaherpesvirus 3 [6]) was “inactive” and the CC50 (CCRF-CEM) was greater than 250 µM. For the same compound, the Activity (Sindbis virus) was “inactive”, the Activity (Vero) was “Non-toxic” and the Activity (Human betaherpesvirus 5 [7]) was “inactive”. For the same compound, the Activity [8] was “inactive”, the Activity (MDCK) was “Non-toxic” and the CC50 (HEL [9]) was 78 µM. The Activity (Coxsackievirus B4 [10]) was “inactive”, the Activity [11] was “Non-toxic” and the Activity (Punta Toro virus) was “inactive”. For the same compound, the Activity (HeLa [12]) was “Non-toxic”, the Activity (Coxsackievirus B4 [13]) was “inactive” and the Activity (Human betaherpesvirus 5 [14]) was “inactive”. The Activity (Vaccinia virus) was “inactive”, the Activity (Human alphaherpesvirus 1 [15]) was “inactive” and the Activity [16] was “inactive”. For the same compound, the Activity (Human alphaherpesvirus 2) was “inactive”, the Activity (Human alphaherpesvirus 3 [17]) was “inactive” and the Activity (Felid alphaherpesvirus 1) was “inactive”. The Activity [18] was “inactive”, the CC50 (HeLa [19]) was greater than 250 µM and the CC50 (L1210) was 206 µM.
